According to ChEMBL document CHEMBL2146449, “Design, synthesis, and biological evaluation of the analogues of glaziovianin A, a potent antitumor isoflavone” (Bioorg Med Chem, 2012):
Calls of active or inactive are those of the source. The rule behind the calls is not given here.

Columns and labels:
[1] = Cytotoxicity against human HeLaS3 cells after 48 hrs by WST8 assay; format: functional, cell-based; details: HeLa S3, 48 h
Outline: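 HeLa S3 seeded at 3 × 10^3 cells/well, left overnight, then given a range of compound concentrations for 48 h. WST-8 added for 2 h and absorbance read at 450 nm. Viability (% control) = (sample − blank)/(0 µM well − blank) × 100. Cells in DMEM + 10% FCS, 37 °C, 5% CO2.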

HeLa S3 [2] = assay: Ratio of glaziovianin A IC50 to compound IC50 for human HeLaS3 cells; format: functional
[3] = Cell cycle arrest in human HeLaS3 cells assessed as accumulation at G2/M phase at 1 uM after 24 hrs by flow cytometric analysis; format: functional, cell-based; details: HeLa S3
Outline: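 HeLa S3 cells at 3 × 10^4 cells/mL exposed to compound for 24 h, harvested, fixed in 70% EtOH at -20 °C, stained with propidium iodide; DNA content read by flow cytometry. DMSO-treated cells as control. Cells kept in DMEM with 10% FCS at 37 °C, 5% CO2.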

HeLa S3 [4] = assay: Induction of mitotic arrest in human HeLaS3 cells assessed as abnormal multipolar spindles at 1 uM after 6 hrs by immunofluorescence staining; format: functional, cell-based
Outline: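 HeLa S3 at 3 × 10^4 cells/mL grown on coverslips, treated 6 h, fixed in -20 °C MeOH for 5 min. Anti-α-tubulin DM1A (1:250) in PBS with 0.5% BSA for 1 h at 37 °C, then Alexa488 anti-mouse IgG (1:2000) for 1 h. DAPI 0.1 µg/mL for chromosomes; spindles examined by fluorescence microscopy. DMSO control.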

COc1cc(-c2coc3cc(OC)c(OC)c(OC)c3c2=O)c(OC)c2c1OCO2
IC50 [1]: > 100 µM

COc1cc2occ(-c3cc(OC)c4c(c3OC)OC(C)(C)O4)c(=O)c2cc1OC
IC50 [1]: > 100 µM

COc1cc2occ(-c3cc(OC)c(OC)c(OC)c3OC)c(=O)c2cc1OC
Ratio IC50 (HeLa S3 [2]): 0.027 | IC50 [1]: 22 µM

COc1cc2c(=O)c(-c3cc(OC)c4c(c3OC)OCO4)coc2cc1OCC(O)CO (stereo not drawn)
IC50 [1]: > 100 µM

COc1cc2c(=O)c(-c3cc(OC)c4c(c3OC)OCO4)coc2cc1O
IC50 [1]: > 100 µM

COc1cc2c(=O)c(-c3cc(OC)c4c(c3OC)OCO4)coc2cc1OC1O[C@H](CO)[C@@H](O)[C@H](O)[C@H]1O (mixture of isomers)
IC50 [1]: > 100 µM

COc1cc2c(=O)c(-c3cc(OC)c4c(c3OC)OCO4)coc2cc1OCc1ccccc1
Activity [3]: Active | Ratio IC50 (HeLa S3 [2]): 3.1 | IC50 [1]: 0.19 µM | Activity (HeLa S3 [4]): Active

C#CCOc1cc2occ(-c3cc(OC)c4c(c3OC)OCO4)c(=O)c2cc1OC
Activity [3]: Active | Ratio IC50 (HeLa S3 [2]): 3.5 | IC50 [1]: 0.17 µM | Activity (HeLa S3 [4]): Active

COc1cc2occ(-c3cc(OC)c4c(c3OC)OCO4)c(=O)c2cc1OC [GLAZIOVIANIN A]
Activity [3]: Active | IC50 [1]: 0.59 µM | Activity (HeLa S3 [4]): Active

C=CCOc1cc2occ(-c3cc(OC)c4c(c3OC)OCO4)c(=O)c2cc1OC
Activity [3]: Active | Ratio IC50 (HeLa S3 [2]): 1.3 | IC50 [1]: 0.46 µM | Activity (HeLa S3 [4]): Active

COc1cc2c(=O)c(-c3cc(OC)c4c(c3OC)OCO4)coc2cc1OC/C=C/CCC(=O)NCCCCCCNC(=O)CCCC1=C2C(C)=CC(C)=[N+]2[B-](F)(F)n2c(C)cc(C)c21
Ratio IC50 (HeLa S3 [2]): 0.034 | IC50 [1]: 17.4 µM

COc1cc2c(=O)c(-c3cc(OC)c4c(c3OC)OCO4)coc2cc1OC1O[C@H](COC(C)=O)[C@@H](OC(C)=O)[C@H](OC(C)=O)[C@H]1OC(C)=O (mixture of isomers)
IC50 [1]: > 100 µM

COc1cc2c(=O)c(-c3cc(OC)c4c(c3OC)OCO4)coc2cc1OC/C=C/CCC(=O)NCCCCCCNC(=O)CCCC[C@@H]1SC[C@@H]2NC(=O)N[C@@H]21
Ratio IC50 (HeLa S3 [2]): 0.038 | IC50 [1]: 15.5 µM

COc1cc2occ(-c3ccc4c(c3)OCO4)c(=O)c2cc1OC
Ratio IC50 (HeLa S3 [2]): 0.01

COc1cc2c(=O)c(-c3cc(OC)c4c(c3OC)OCO4)coc2cc1OC1CCCCO1 (stereo not drawn)
IC50 [1]: > 100 µM

COc1cc2occ(-c3c(Br)c(OC)c4c(c3OC)OCO4)c(=O)c2cc1OC
Ratio IC50 (HeLa S3 [2]): 0.009 | IC50 [1]: 67.8 µM

COc1cc2c(=O)c(-c3cc(OC)c4c(c3OC)OCO4)coc2cc1OCCCCCC(=O)NCCCCCCNC(=O)CCCC[C@@H]1SC[C@@H]2NC(=O)N[C@@H]21
Ratio IC50 (HeLa S3 [2]): 0.039 | IC50 [1]: 15.2 µM
